Activity calls are given as the source filed them. The rule behind the calls is not given here.
Tests used:
[1] = target: Type-1 angiotensin II receptor (Rattus norvegicus) (UniProt P25095); experiment: Displacement of [125I]Ang2 from AT1 receptor in rat liver membrane
[2] = test system: NG108-15; experiment: Induction of neurite growth in NG108-15 cells relative to control; assay type: functional, cell-based
Procedure, shortened: (§1)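 NG108-15 cells, which express only AT2, were plated at 4 × 10⁴ cells per 35 mm dish and grown 3 days with or without 0.1 µM agonist, with Ang II as reference. Micrographs were taken under phase contrast. Cells with at least one neurite longer than the cell body were scored positive, as a percentage of 50–100 total cells.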

[3] = test system: NG108-15; experiment: Induction of neurite growth in NG108-15 cells at 0.1 uM after 3 days in presence of PD-123319; assay type: functional, cell-based
Procedure, shortened: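 Here the 0.1 µM agonist was co-incubated with 1 µM of the AT2 antagonist PD 123,319 for 3 days. NG108-15 cells were plated at 4 × 10⁴ per 35 mm dish. The percentage of cells bearing a neurite longer than the cell body was counted from phase-contrast micrographs of 50–100 cells.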

[4] = test system: NG108-15; experiment: Induction of NG108-15 cell death at 1 uM; assay type: functional, cell-based
Procedure, shortened: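 NG108-15 neuroblastoma × glioma hybrid cells plated at 4 × 10⁴ cells per 35 mm dish and cultured 3 days with test agent across 1 pM to 1 µM. Cells were then examined by phase contrast microscopy and micrographs taken to assess cell death.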

[5] = test system: NG108-15; experiment: Induction of neurite growth in NG108-15 cells at 0.1 uM after 3 days; assay type: functional, cell-based
Procedure, shortened: as §1

Compound	Ki [1]	other results
CCCCOC(=O)NS(=O)(=O)c1ccc(CCCC)cc1-c1ccc(Cn2ccnc2)cc1	> 10 µM	
CCCCOC(=O)NS(=O)(=O)c1ccc(OC(C)C)cc1-c1ccc(Cn2ccnc2)cc1	> 10 µM	
Cc1cc(Cn2cnc3c2C[C@@H](C(=O)O)N(C(=O)C(c2ccccc2)c2ccccc2)C3)ccc1N(C)C		Activity [2]: inactive
CCCCOC(=O)NS(=O)(=O)c1ccc(OCCCC)cc1-c1ccc(Cn2ccnc2)cc1		Activity [3]: inactive; Activity [4]: Active; Activity [5]: Active
CCCCOC(=O)NS(=O)(=O)c1sc(CCC)cc1-c1ccc(Cn2ccnc2)cc1		Activity [3]: inactive; Activity [4]: Active; Activity [5]: Active
CCCCS(=O)(=O)NS(=O)(=O)c1sc(CC(C)C)cc1-c1ccc(Cn2ccnc2)cc1	> 10 µM	
CCCCc1ccc(S(=O)(=O)NC(=O)OCC)c(-c2ccc(Cn3ccnc3)cc2)c1	> 10 µM	
CC(C)Cc1cc(-c2ccc(Cn3ccnc3)cc2)c(S(=O)(=O)NC(=O)OC(C)C)s1	> 10 µM	

Second part, led by results:

Ki [1]	Compound	other results
> 10 µM	CCCCOC(=O)NS(=O)(=O)c1sc(CCCC)cc1-c1ccc(Cn2ccnc2)cc1	
> 10 µM	CCCCN(C)C(=O)NS(=O)(=O)c1sc(CC(C)C)cc1-c1ccc(Cn2ccnc2)cc1	
> 10 µM	CCCCS(=O)(=O)NC(=O)c1sc(CC(C)C)cc1-c1ccc(Cn2ccnc2)cc1	
> 10 µM	COCCOC(=O)NS(=O)(=O)c1sc(CC(C)C)cc1-c1ccc(Cn2ccnc2)cc1	
> 10 µM	CC(C)Cc1cc(-c2ccc(Cn3ccnc3)cc2)c(S(=O)(=O)NC(=O)OC(C)(C)C)s1	
